ChEMBL document CHEMBL3758165, “In vitro interactions between anidulafungin and nonsteroidal anti-inflammatory drugs on biofilms of Candida spp” (2016)

Legend:
Format in all cases: functional
[1] = tested on: Candida albicans; assay: Antibiofilm activity against Candida albicans ATCC 24433 by two dimensional checkerboard dilution method
In short: (§1)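 Biofilms grown on sterilized PVC disks: 1·10^6 cfu/ml Candida cells adhered for 1.5 h at 37 °C with shaking, washed with PBS, then matured 48 h at 37 °C in RPMI 1640 (MOPS, pH 7). Preformed biofilms were washed and exposed to drug, alone or in two-dimensional checkerboard combination, in RPMI 1640 for 24 h at 37 °C on a rocker.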

[2] = tested on: Candida albicans; assay: Antibiofilm activity against Candida albicans 17a18 by two dimensional checkerboard dilution method; in short: as §1
[3] = tested on: Candida albicans; assay: Antibiofilm activity against Candida albicans ATCC 90028 by two dimensional checkerboard dilution method; in short: as §1
[4] = tested on: Meyerozyma guilliermondii; assay: Antibiofilm activity against Candida guilliermondii a83 by two dimensional checkerboard dilution method; in short: as §1
[5] = tested on: Nakaseomyces glabratus; assay: Antibiofilm activity against Candida glabrata ATCC 15126 by two dimensional checkerboard dilution method; in short: as §1
[6] = tested on: Meyerozyma guilliermondii; assay: Antibiofilm activity against Candida guilliermondii a410 by two dimensional checkerboard dilution method; in short: as §1
[7] = tested on: Meyerozyma guilliermondii; assay: Antibiofilm activity against Candida guilliermondii ATCC 6260 by two dimensional checkerboard dilution method; in short: as §1
[8] = tested on: Meyerozyma guilliermondii; assay: Potentiation of anidulafungin-induced antibiofilm activity against Candida guilliermondii ATCC 6260 at 0.1 uM to 100 mM after 48 hrs by XTT reduction assay relative to control; set-up: scale not given: the % may be the effect or the level left; in short: as §1
[9] = tested on: Nakaseomyces glabratus; assay: Antibiofilm activity against Candida glabrata ATCC 15126 by two dimensional checkerboard dilution method in presence of anidulafungin; in short: as §1
[10] = tested on: Candida albicans; assay: Antibiofilm activity against Candida albicans ATCC 10231 by two dimensional checkerboard dilution method in presence of anidulafungin; in short: as §1
[11] = tested on: Nakaseomyces glabratus; assay: Antibiofilm activity against Candida glabrata ATCC 15126 assessed as fractional inhibitory concentration by two dimensional checkerboard dilution method in presence of anidulafungin
In short: (§2)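 Biofilms grown on PVC disks: 1·10^6 cfu/ml in RPMI 1640 (MOPS, pH 7), 1.5 h adhesion at 37 °C with shaking, PBS wash, 48 h maturation at 37 °C. Preformed biofilms exposed 24 h at 37 °C to anidulafungin/NSAID checkerboard combinations in RPMI. XTT-menadione reduction read at 490 nm. SMIC = 50% metabolic reduction versus drug-free control. Triplicate runs on different days; FIC index calculated.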

[12] = tested on: Meyerozyma guilliermondii; assay: Antibiofilm activity against Candida guilliermondii ATCC 6260 by two dimensional checkerboard dilution method in presence of anidulafungin; in short: as §1
[13] = tested on: Meyerozyma guilliermondii; assay: Potentiation of anidulafungin-induced antibiofilm activity against Candida guilliermondii a410 at 0.1 uM to 100 mM after 48 hrs by XTT reduction assay relative to control; set-up: scale not given: the % may be the effect or the level left; in short: as §1
[14] = tested on: Meyerozyma guilliermondii; assay: Antibiofilm activity against Candida guilliermondii a83 at 0.1 uM to 100 mM after 48 hrs by XTT reduction assay relative to control; set-up: scale not given: the % may be the effect or the level left; in short: as §1
[15] = tested on: Candida albicans; assay: Antibiofilm activity against Candida albicans 17a18 at 0.1 uM to 100 mM after 48 hrs by XTT reduction assay relative to control; set-up: scale not given: the % may be the effect or the level left; in short: as §1
[16] = tested on: Candida albicans; assay: Antibiofilm activity against Candida albicans 17a18 assessed as fractional inhibitory concentration by two dimensional checkerboard dilution method in presence of anidulafungin; in short: as §2
[17] = tested on: Meyerozyma guilliermondii; assay: Antibiofilm activity against Candida guilliermondii a83 assessed as fractional inhibitory concentration by two dimensional checkerboard dilution method in presence of anidulafungin; in short: as §2
[18] = tested on: Nakaseomyces glabratus; assay: Antibiofilm activity against Candida glabrata 18a10 at 0.1 uM to 100 mM after 48 hrs by XTT reduction assay relative to control; set-up: scale not given: the % may be the effect or the level left; in short: as §1
[19] = tested on: Meyerozyma guilliermondii; assay: Potentiation of anidulafungin-induced antibiofilm activity against Candida guilliermondii a83 at 0.1 uM to 100 mM after 48 hrs by XTT reduction assay relative to control; set-up: scale not given: the % may be the effect or the level left; in short: as §1
[20] = tested on: Candida albicans; assay: Antibiofilm activity against Candida albicans ATCC 90028 assessed as fractional inhibitory concentration by two dimensional checkerboard dilution method in presence of anidulafungin; in short: as §2
[21] = tested on: Meyerozyma guilliermondii; assay: Antibiofilm activity against Candida guilliermondii a410 by two dimensional checkerboard dilution method in presence of anidulafungin; in short: as §1
[22] = tested on: Candida albicans; assay: Potentiation of anidulafungin-induced antibiofilm activity against Candida albicans ATCC 24433 assessed as anidulafungin-fractional inhibitory concentration index by two dimensional checkerboard dilution method; in short: as §2
[23] = tested on: Meyerozyma guilliermondii; assay: Potentiation of anidulafungin-induced antibiofilm activity against Candida guilliermondii a410 assessed as anidulafungin-fractional inhibitory concentration index by two dimensional checkerboard dilution method; in short: as §2
[24] = tested on: Meyerozyma guilliermondii; assay: Antibiofilm activity against Candida guilliermondii ATCC 6260 assessed as fractional inhibitory concentration by two dimensional checkerboard dilution method in presence of anidulafungin; in short: as §2
[25] = tested on: Candida albicans; assay: Antibiofilm activity against Candida albicans ATCC 24433 assessed as fractional inhibitory concentration by two dimensional checkerboard dilution method in presence of anidulafungin; in short: as §2
[26] = tested on: Candida albicans; assay: Potentiation of anidulafungin-induced antibiofilm activity against Candida albicans ATCC 10231 at 0.1 uM to 100 mM after 48 hrs by XTT reduction assay relative to control; set-up: scale not given: the % may be the effect or the level left; in short: as §1
[27] = tested on: Candida albicans; assay: Potentiation of anidulafungin-induced antibiofilm activity against Candida albicans ATCC 90028 at 0.1 uM to 100 mM after 48 hrs by XTT reduction assay relative to control; set-up: scale not given: the % may be the effect or the level left; in short: as §1
[28] = tested on: Nakaseomyces glabratus; assay: Antibiofilm activity against Candida glabrata 18a10 by two dimensional checkerboard dilution method in presence of anidulafungin; in short: as §1
[29] = tested on: Nakaseomyces glabratus; assay: Antibiofilm activity against Candida glabrata ATCC 15126 at 0.1 uM to 100 mM after 48 hrs by XTT reduction assay relative to control; set-up: scale not given: the % may be the effect or the level left; in short: as §1
[30] = tested on: Candida albicans; assay: Antibiofilm activity against Candida albicans ATCC 90028 by two dimensional checkerboard dilution method in presence of anidulafungin; in short: as §1
[31] = tested on: Meyerozyma guilliermondii; assay: Antibiofilm activity against Candida guilliermondii a83 by two dimensional checkerboard dilution method in presence of anidulafungin; in short: as §1
[32] = tested on: Candida albicans; assay: Potentiation of anidulafungin-induced antibiofilm activity against Candida albicans ATCC 24433 at 0.1 uM to 100 mM after 48 hrs by XTT reduction assay relative to control; set-up: scale not given: the % may be the effect or the level left; in short: as §1
[33] = tested on: Meyerozyma guilliermondii; assay: Antibiofilm activity against Candida guilliermondii a410 assessed as fractional inhibitory concentration by two dimensional checkerboard dilution method in presence of anidulafungin; in short: as §2
[34] = tested on: Nakaseomyces glabratus; assay: Potentiation of anidulafungin-induced antibiofilm activity against Candida glabrata 18a10 at 0.1 uM to 100 mM after 48 hrs by XTT reduction assay relative to control; set-up: scale not given: the % may be the effect or the level left; in short: as §1
[35] = tested on: Nakaseomyces glabratus; assay: Potentiation of anidulafungin-induced antibiofilm activity against Candida glabrata ATCC 15126 assessed as anidulafungin-fractional inhibitory concentration index by two dimensional checkerboard dilution method; in short: as §2
[36] = tested on: Nakaseomyces glabratus; assay: Potentiation of anidulafungin-induced antibiofilm activity against Candida glabrata 18a10 assessed as anidulafungin-fractional inhibitory concentration index by two dimensional checkerboard dilution method; in short: as §2
[37] = tested on: Nakaseomyces glabratus; assay: Potentiation of anidulafungin-induced antibiofilm activity against Candida glabrata ATCC 15126 at 0.1 uM to 100 mM after 48 hrs by XTT reduction assay relative to control; set-up: scale not given: the % may be the effect or the level left; in short: as §1
[38] = tested on: Candida albicans; assay: Antibiofilm activity against Candida albicans ATCC 24433 by two dimensional checkerboard dilution method in presence of anidulafungin; in short: as §1
[39] = tested on: Meyerozyma guilliermondii; assay: Potentiation of anidulafungin-induced antibiofilm activity against Candida guilliermondii a83 assessed as anidulafungin-fractional inhibitory concentration index by two dimensional checkerboard dilution method; in short: as §2

Compound	MIC [1]	MIC [2]	MIC [3]	MIC [4]	MIC [5]	MIC [6]	MIC [7]	Activity [8] [%]	MIC [9] [µM]	MIC [10] [µM]	Ratio [11]	MIC [12] [µM]	Activity [13] [%]	Activity [14] [%]	Activity [15] [%]	Ratio [16]	Ratio [17]	Activity [18] [%]	Activity [19] [%]	Ratio [20]	further results
CCCCCOc1ccc(-c2ccc(-c3ccc(C(=O)N[C@@H]4C[C@@H](O)[C@@H](O)NC(=O)[C@@H]5[C@@H](O)[C@@H](C)CN5C(=O)[C@H]([C@@H](C)O)NC(=O)[C@H]([C@H](O)[C@@H](O)c5ccc(O)cc5)NC(=O)[C@@H]5C[C@@H](O)CN5C(=O)[C@H]([C@H](C)O)NC4=O)cc3)cc2)cc1	2 µg/mL	2 µg/mL	2 µg/mL	2 µg/mL	2 µg/mL	2 µg/mL	2 µg/mL	–	–	–	–	–	–	–	–	–	–	–	–	–	–
CC(=O)Oc1ccccc1C(=O)O [ASPIRIN]	1000 µM	200 µM	1000 µM	200 µM	200 µM	1000 µM	1000 µM	50.37	10	10	0.05	100	41.54	46.22	46.55	0.05	0.05	32.32	45.32	0.05	MIC [21]: 100 µM; fractional inhibitory concentration index (FICI) [22]: 0.15; fractional inhibitory concentration index (FICI) [23]: 0.15; Ratio [24]: 0.1; Ratio [25]: 0.1; Activity [26]: 82.81%; Activity [27]: 57.84%; MIC [28]: 10 µM; Activity [29]: 29.02%; MIC [30]: 10 µM; MIC [31]: 10 µM; Activity [32]: 56.14%; Ratio [33]: 0.1; Activity [34]: 48.58%; fractional inhibitory concentration index (FICI) [35]: 0.1; fractional inhibitory concentration index (FICI) [36]: 0.1; Activity [37]: 49.78%; MIC [38]: 100 µM; fractional inhibitory concentration index (FICI) [39]: 0.1
O=C([O-])Cc1ccccc1Nc1c(Cl)cccc1Cl.[Na+] [DICLOFENAC SODIUM]	100000 µM	100000 µM	100000 µM	100000 µM	100000 µM	100000 µM	100000 µM	57.69	20000	5000	0.2	40000	54.28	57.87	55.33	0.05	0.2	44.54	55.64	0.05	MIC [21]: 40000 µM; fractional inhibitory concentration index (FICI) [22]: 0.1; fractional inhibitory concentration index (FICI) [23]: 0.45; Ratio [24]: 0.4; Ratio [25]: 0.05; Activity [26]: 66.15%; Activity [27]: 71.04%; MIC [28]: 20000 µM; Activity [29]: 54.44%; MIC [30]: 5000 µM; MIC [31]: 20000 µM; Activity [32]: 65.24%; Ratio [33]: 0.4; Activity [34]: 58.66%; fractional inhibitory concentration index (FICI) [35]: 0.3; fractional inhibitory concentration index (FICI) [36]: 0.3; Activity [37]: 65.96%; MIC [38]: 5000 µM; fractional inhibitory concentration index (FICI) [39]: 0.3
CC(C)Cc1ccc(C(C)C(=O)O)cc1 (centres undefined) [IBUPROFEN]	1000 µM	1000 µM	1000 µM	200 µM	200 µM	200 µM	200 µM	53.32	40	50	0.2	20	51.31	56.78	24.51	0.05	0.2	53.44	52.11	0.1	MIC [21]: 20 µM; fractional inhibitory concentration index (FICI) [22]: 0.3; fractional inhibitory concentration index (FICI) [23]: 0.3; Ratio [24]: 0.1; Ratio [25]: 0.1; Activity [26]: 59.51%; Activity [27]: 61.43%; MIC [28]: 40 µM; Activity [29]: 57.23%; MIC [30]: 1000 µM; MIC [31]: 40 µM; Activity [32]: 60.14%; Ratio [33]: 0.1; Activity [34]: 62.33%; fractional inhibitory concentration index (FICI) [35]: 0.25; fractional inhibitory concentration index (FICI) [36]: 0.25; Activity [37]: 57.46%; MIC [38]: 1000 µM; fractional inhibitory concentration index (FICI) [39]: 0.25
